RGS4 act: RGS4 potentiators or activators, primary screen, cell-based, HEK293 M3R inducible RGS4, calcium flux; carbachol calcium flux Fluo4; active compounds read low; B-score at 10 µM; 310,000 tested, 0.92% active; AID 463111, 2010;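 active = B-score of the integrated calcium signal more than 4 SD below the library mean, with starting fluorescence not abnormally high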;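 also: negative B-score means reduced calcium response which marks RGS4 activation or potentiation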
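Material: M3R-expressing HEK293 line, RGS4 induced by doxycycline | Schedule: Overnight RGS4 induction, 30 min dye load 37 °C, 20 min compound RT | Measured by: Fluo4 fluorescence kinetic imaging of calcium | Read-out: Integrated calcium ratio converted to B score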
RGS4 inh: RGS4 inhibitors, primary screen, cell-based, HEK293 M3R inducible RGS4, calcium flux | B-score at 10 µM | 310,000 tested, 0.45% active | Fluo-4 calcium flux; active compounds read high; triggered by carbachol at its EC20 | Regulator of G-protein signaling 4 (Homo sapiens), P49798;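 active = B-score, a plate-corrected calcium signal, over three deviations above library mean, with baseline fluorescence within five deviations of library mean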;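 also: RGS4 expression induced by doxycycline in cells with stable M3 receptor; B-score is computed from the integrated fluorescence ratio over baseline after carbachol; higher B-score means a larger calcium signal and so more RGS4 inhibition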
MrgX1 antag: antagonists of human MrgX1 receptor, primary screen, HEK293 cells, Fluo-4 calcium flux; Mas-related G-protein coupled receptor member X1 (Homo sapiens), Q96LB2; BAM8-22 antagonism; active compounds read low; B-score at 10 µM; 310,000 tested, 1.3% active; AID 588676, 2011;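 active = calcium-response B-score plate-corrected more than 3 library SD below zero, starting fluorescence within 5 deviations, no agonist response on first addition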;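 also: peak minus trough fluorescence over baseline after final BAM8-22 challenge near maximal dose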
Target sequence (Q96LB2 whole entry, looked up): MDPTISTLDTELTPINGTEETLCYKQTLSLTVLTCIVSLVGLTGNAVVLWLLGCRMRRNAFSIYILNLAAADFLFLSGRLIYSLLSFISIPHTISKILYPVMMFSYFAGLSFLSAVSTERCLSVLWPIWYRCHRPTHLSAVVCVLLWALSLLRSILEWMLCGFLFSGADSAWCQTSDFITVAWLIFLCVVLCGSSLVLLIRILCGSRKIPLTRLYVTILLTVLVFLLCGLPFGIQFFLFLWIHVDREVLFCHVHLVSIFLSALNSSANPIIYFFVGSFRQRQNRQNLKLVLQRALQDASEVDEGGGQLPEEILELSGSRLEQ
MrgX1 PAM: positive allosteric modulators of MrgX1, primary screen, HEK293 cells, Fluo-4 calcium flux. Mas-related G-protein coupled receptor member X1 (Homo sapiens), Q96LB2. FDSS; active compounds read high. B-score at 10 µM. 310,000 tested, 0.63% active. AID 588675, 2011;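 active = plate-corrected calcium response at least 3 library SD above typical, normal starting fluorescence, not activating the receptor alone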;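 also: compound read alongside a low EC10 to EC30 dose of BAM8-22 agonist; peak minus trough fluorescence over baseline measured at the second addition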
PHOSPHO1 inh: PubChem AID 1565. recombinant PHOSPHO1, absorbance phosphatase assay. 290,000 tested, 1.1% active. inhibition, % at 13.3 µM; in the data active = inhibition above about 60%
MrgX1 agonist: agonists of human MrgX1 receptor, primary screen, HEK293 cells, Fluo-4 calcium flux; Mas-related G-protein coupled receptor member X1 (Homo sapiens), Q96LB2; B-score at 10 µM; 310,000 tested, 0.44% active; Fluo-4 calcium fluorescence, agonist mode; active compounds read high; AID 588627, 2011;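 active = calcium response B-score plate-corrected fluorescence ratio at least 3 library SD, with starting fluorescence B-score inside 5 SD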
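times = overnight plating, then 30 min 37 °C plus 30 min room-temperature dye loading | assay system = stable human MrgX1 HEK293 cell line | input = fifteen thousand cells per well | signal = kinetic calcium dye fluorescence, Fluo-4 NW | dosing = compound delivered in addition one of three | read-out = B-scored fluorescence response ratio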
A number is an active result; . = inactive; / = not tested or not shown. Only some compounds are listed: those with a hit (about 4.5% of all), similar ones and a draw of the others.

SMILES | RGS4 act | RGS4 inh | MrgX1 antag | MrgX1 PAM | PHOSPHO1 inh | MrgX1 agonist
O=C(NCC1CCCO1)c1cc(Br)c(Br)s1 (stereo not drawn) | . | . | . | . | . | .
CCOC(=O)c1[nH]c2ccc(Br)cc2c1NC(=O)CCN1CCN(C(=O)OCC)CC1 | . | . | . | . | 65.0 | .
CC1=C(C(N)=O)C(c2ccc(Cl)cc2)n2nc(CCCO)nc2N1 (stereo not drawn) | . | . | . | . | . | .
CCCn1c(SCC(=O)c2cc(C)ccc2C)n[nH]c1=O | . | . | . | . | 94.5 | .
COc1ccc(NC(=O)Nc2ccc3c(c2)OCO3)c(C)c1 | . | . | . | . | . | .
COc1ccc(-n2c(SCC(=O)NCC3CCCO3)nc3ccccc32)cc1 (stereo not drawn) | . | . | . | . | 78 | .
CCCCCc1ccc(OCCCC[n+]2ccccc2)c(CCCCC)c1 | -7.8 | . | . | . | . | .
CCN(CC)C(=O)Cn1c(=O)c2ccccc2n2c(=S)sc(-c3cccc(C)c3)c12 | . | . | . | . | . | .
CCN1C(=O)/C(=C2\SC(=S)N(NC(=O)c3ccccc3O)C2=O)c2ccccc21 | . | . | . | 14.8 | . | .
CCn1cc([N+](=O)[O-])c(C(=O)N2N=C(c3ccc4ccccc4c3)CC2c2cc(Br)ccc2O)n1 (stereo not drawn) | . | . | . | . | . | .
Cc1ccccc1Nc1c([N+](=O)[O-])cncc1[N+](=O)[O-] | . | . | . | . | . | .
COc1ccc(-n2c(COc3ccccc3)n[nH]c2=S)cc1 | . | . | . | . | . | .
Cc1ccc(S(=O)(=O)c2nnn3c2nc(N2CCOCC2)c2ccccc23)c(C)c1 | . | . | . | . | . | .
CC(=O)OCC1O[C@@H](O[C@@H]2C[C@H]3C(C)(C)[C@H](OC(C)=O)CC[C@]3(C)[C@H]3CC[C@]45C[C@]4(CC[C@H]5[C@@H](C)C[C@@H](O)[C@H](O)C(C)(C)O)[C@@]32C)[C@H](O)[C@@H](O)[C@@H]1O (stereo partly drawn) | . | . | . | . | . | 42
Cc1ccc2c(c1)[nH]c1c(N3CCN(Cc4ccccc4)CC3)ncnc12 | . | . | . | . | . | .
CCOc1ccc(Nc2ncnc3c2nnn3Cc2ccccc2)cc1 | . | . | . | . | 60 | .
CN(C)CC/C=C1\c2cc(F)ccc2CSc2ccccc21 | -8.8 | . | . | . | . | .
CCC(Sc1nc2ncccc2[nH]1)C(=O)NC1CCC(C)CC1 (stereo not drawn) | . | . | . | . | . | .
CC(C)=CC(=O)Nc1nc2ccc([N+](=O)[O-])cc2s1 | . | . | / | / | . | /
Cc1cc(NC(=O)Nc2cccc([N+](=O)[O-])c2)no1 | . | . | . | . | . | .
O=C(CCl)N=c1sccn1Cc1ccccc1Cl | -7.3 | . | . | . | . | .
Cc1oc(-c2ccccc2F)nc1CS(=O)(=O)CC(=O)NCCN(C)C1CCCCC1 | . | . | -5.7 | . | . | .
CC(C)N(C(=O)c1nn(C)c2c1CSc1ccccc1-2)C1CCCCC1 | . | . | . | 15 | . | .
CCOC(=O)CC(=O)CSc1nnc(Cn2c(=O)sc3ccccc32)n1C | . | . | . | . | 71.1 | .
C=CCN(C)CC/C=C1\c2ccccc2CSc2ccccc21 | -10.6 | . | . | . | . | .
